Experimental data as given in ChEMBL document CHEMBL3112444, “Synthesis and anticancer activity of focused compound libraries from the natural product lead, oroidin” (2014).

How the values were obtained:
[1] = test system: DU-145; assay: Cytotoxicity against human DU145 cells assessed as growth inhibition at 25 uM after 72 hrs by MTT assay relative to control; format: functional; settings: DU-145, 72 h, read-out: GI
Outline: (§1)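 Cells in logarithmic growth kept in DMEM with 10% FBS, 10 mM sodium bicarbonate, penicillin 100 IU/mL, glutamine 4 mM, at 37 °C under 5% CO2. Plated in duplicate at 2500–4000 cells/well. Compound (30 mM DMSO stock) added 24 h after plating. MTT read at 540 nm after 72 h exposure.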

[2] = test system: A-431; assay: Cytotoxicity against human A431 cells assessed as growth inhibition at 25 uM after 72 hrs by MTT assay relative to control; format: functional; settings: A-431, 72 h, read-out: GI; outline: as §1
[3] = Cytotoxicity against human BE(2)-C cells assessed as growth inhibition at 25 uM after 72 hrs by MTT assay relative to control; format: functional; settings: read-out: GI; outline: as §1
[4] = Cytotoxicity against human H460 cells assessed as growth inhibition at 25 uM after 72 hrs by MTT assay relative to control; format: functional; settings: NCI-H460, 72 h, read-out: GI; outline: as §1
[5] = Cytotoxicity against human U87 cells assessed as growth inhibition at 25 uM after 72 hrs by MTT assay relative to control; format: functional, U-87MG ATCC; settings: U-87 MG, read-out: GI; outline: as §1
[6] = test system: MCF7; assay: Cytotoxicity against human MCF7 cells assessed as growth inhibition at 25 uM after 72 hrs by MTT assay relative to control; format: functional; settings: MCF7, 72 h, read-out: GI; outline: as §1
[7] = Cytotoxicity against mouse SMA cells assessed as growth inhibition at 25 uM after 72 hrs by MTT assay relative to control; format: functional; settings: read-out: GI; outline: as §1
[8] = Cytotoxicity against human MIA cells assessed as growth inhibition at 25 uM after 72 hrs by MTT assay relative to control; format: functional; settings: read-out: GI; outline: as §1
[9] = Cytotoxicity against human SJ-G2 cells assessed as growth inhibition at 25 uM after 72 hrs by MTT assay relative to control; format: functional; settings: SJ-G2, 72 h, read-out: GI; outline: as §1
[10] = test system: A2780; assay: Cytotoxicity against human A2780 cells assessed as growth inhibition at 25 uM after 72 hrs by MTT assay relative to control; format: functional; settings: A2780, 72 h, read-out: GI; outline: as §1
[11] = test system: HT-29; assay: Cytotoxicity against human HT-29 cells assessed as growth inhibition at 25 uM after 72 hrs by MTT assay relative to control; format: functional; settings: HT-29, 72 h, read-out: GI; outline: as §1
[12] = test system: SW480; assay: Cytotoxicity against human SW480 cells assessed as growth inhibition at 25 uM after 72 hrs by MTT assay relative to control; format: functional; settings: SW480, 72 h, read-out: GI; outline: as §1

SMILES | inhibition of growth at 25 µM [1] [%] | inhibition of growth at 25 µM [2] [%] | inhibition of growth at 25 µM [3] [%] | inhibition of growth at 25 µM [4] [%] | inhibition of growth at 25 µM [5] [%] | inhibition of growth at 25 µM [6] [%] | inhibition of growth at 25 µM [7] [%] | inhibition of growth at 25 µM [8] [%] | inhibition of growth at 25 µM [9] [%] | inhibition of growth at 25 µM [10] [%] | inhibition of growth at 25 µM [11] [%] | inhibition of growth at 25 µM [12] [%]
Cc1nccn1CCCNC(=O)c1ccc[nH]1 | 5 | < 0 | < 0 | 3 | 3 | 8 | < 0 | 4 | < 0 | 1 | 5 | 7
CCc1ccc(CCNC(=O)c2cc(Br)c(Br)[nH]2)cc1 | 7 | 22 | 20 | 23 | 6 | 88 | 79 | 31 | 22 | 67 | 81 | 5
O=C(NCCc1ccc(O)cc1)c1ccc[nH]1 | < 0 | < 0 | < 0 | 2 | 2 | 8 | < 1 | 6 | 11 | 18 | 3 | 5
O=C(NCCc1ccc2ccccc2c1)c1ccc[nH]1 | 20 | 8 | < 0 | 23 | < 1 | 23 | 16 | 20 | 8 | 13 | 19 | 3
O=C(NCCc1ccc2ccccc2c1)c1cc(Br)c(Br)[nH]1 | 14 | 15 | < 0 | 12 | < 0 | 53 | 17 | 21 | 10 | 52 | 28 | < 0
O=C(NCCCc1ccccc1)c1ccc[nH]1 | < 0 | 1 | < 0 | 13 | 11 | 21 | 8 | 10 | 0 | 10 | 16 | 7
O=C(NCc1ccc(Cl)c(Cl)c1)c1ccc[nH]1 | < 0 | 6 | < 0 | 14 | 4 | 7 | 17 | < 0 | 11 | 15 | 14 | < 0
O=C(NCC(c1ccccc1)c1ccccc1)c1ccc[nH]1 | 8 | 30 | < 0 | 11 | 14 | 52 | 15 | 32 | 53 | 27 | 29 | < 0
O=C(NCCc1ccccc1)c1ccc[nH]1 | 5 | 5 | < 0 | 5 | 9 | 7 | 7 | < 0 | 2 | 6 | 9 | 9
O=C(NCCCc1ccccc1)c1cc(Br)c(Br)[nH]1 | < 0 | 5 | < 0 | 25 | < 0 | 63 | 45 | 21 | 8 | 48 | 41 | < 0
O=C(NCCCCc1ccccc1)c1cc(Br)c(Br)[nH]1 | 19 | 24 | < 0 | 17 | < 0 | 70 | 40 | 34 | 14 | 56 | 41 | < 0
O=C(NCCCn1cccn1)c1ccc[nH]1 | 7 | 1 | 1 | 14 | 9 | 7 | 8 | 19 | < 0 | 10 | 4 | 9
O=C(NCCCCc1ccccc1)c1ccc[nH]1 | 10 | 12 | < 0 | 11 | < 0 | 23 | 6 | 15 | 8 | 13 | 16 | < 0
Cc1nccn1CCCNC(=O)c1cc(Br)c(Br)[nH]1 | 28 | 11 | 20 | 22 | < 0 | 36 | 11 | 15 | 10 | 21 | 10 | 26
O=C(NCc1ccc(Cl)cc1)c1ccc[nH]1 | < 0 | < 0 | < 0 | < 0 | 4 | 10 | 10 | 1 | < 0 | 2 | 10 | 4
COc1ccc(CNC(=O)c2ccc[nH]2)cc1 | 8 | < 0 | < 0 | 2 | < 0 | 5 | < 0 | 6 | < 0 | 6 | 3 | 10
O=C(NCCc1ccccc1)c1cc(Br)c(Br)[nH]1 | < 0 | 7 | 62 | 19 | < 0 | 70 | 53 | 19 | 22 | 58 | 46 | 1
O=C(NCCc1c[nH]cn1)c1ccc[nH]1 | 5 | 3 | < 0 | 0 | 6 | 1 | 0 | 7 | < 0 | 11 | 11 | 1
